According to publication PMC3150610 (Journal of medicinal chemistry, 2011):

Key:
[1] = biological target: Human α-thrombin (Homo sapiens, UniProt P00734); type: biochemical; conditions: for fold change in IC50 (weaker) relative to 12a: comparator 12a; for fold weaker thrombin inhibition of di-sulfated dimers: comparator not given
[2] = test system: citrated human plasma; assay: Activated partial thromboplastin time; conditions: ellagic acid initiator
Summary of the method: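 Test compound in citrated human plasma with pre-warmed APTT reagent (0.2% ellagic acid), incubated 4 min. Clotting started with 25 mM CaCl2 at 37 °C and time to clot read on a fibrometer. One-stage recalcification format, each assay in duplicate. Clotting time versus concentration fitted to a quadratic trendline to get the concentration that doubles APTT.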

[3] = test system: citrated human plasma; assay: Prothrombin time; conditions: thromboplastin initiator
Summary of the method: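 Test compound brought up in citrated human plasma and held 30 s at 37 °C. Pre-warmed thromboplastin (reconstituted per manufacturer, 37 °C) then added and clotting time read on a fibrometer in a one-stage assay. Deionized water served as the no-anticoagulant control. Run in duplicate. Quadratic trendline fit gave the concentration doubling PT.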

[4] = biological target: human thrombin (Homo sapiens, UniProt P00734); assay: Michaelis-Menten kinetics of Spectrozyme TH hydrolysis by thrombin; type: biochemical; conditions: for VMAX of Spectrozyme TH hydrolysis: pH 7.4
Summary of the method: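 Human α-thrombin (5–10 nM) with Spectrozyme TH at 10 to 600 μM, at fixed test compound levels of 0–30 μM. Run in 20 mM Tris-HCl, pH 7.4, at 37 °C. Initial rate taken from the linear rise in A405 while under 10% of substrate was consumed. Data fitted to the Michaelis-Menten equation for KM and VMAX.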

Compound: COc1cc2oc(C)c(C(=O)O)c2cc1OCc1oc2cc(OC)c(OS(=O)(=O)[O-])cc2c1C(=O)O.[Na+] [compound 15]
- fold change in IC50 (weaker) relative to 12a [1]: 6.2 fold

Compound: CCOC(=O)c1c(C)oc2cc(OCc3oc4cc(OC)c(OS(=O)(=O)[O-])cc4c3C(=O)OCC)c(OS(=O)(=O)[O-])cc12.[Na+].[Na+] [compound 17]
- fold weaker thrombin inhibition of di-sulfated dimers [1]: 6–17 fold

Compound: COCCOC(=O)c1c(C)oc2cc(OC)c(OCc3oc4cc(OC)c(OS(=O)(=O)[O-])cc4c3C(=O)OCCOC)cc12.[Na+] [12d]
- fold change in IC50 (weaker) relative to 12a [1]: 6.2 fold

Compound: CCOC(=O)c1c(C)oc2cc(OCC)c(OCc3oc4cc(OCC)c(OS(=O)(=O)[O-])cc4c3C(=O)OCC)cc12.[Na+] [12e]
- concentration required to double APTT (2×APTT) [2]: 355 to 1250 µM

Compound: COC(=O)c1c(C)oc2cc(OC)c(OCc3oc4cc(OC)c(OS(=O)(=O)[O-])cc4c3C(=O)OC)cc12.[Na+] [12b]
- concentration required to double PT (2×PT) [3]: 850 to 2100 µM

Compound: CCOC(=O)c1c(COc2cc3c(C(=O)OCC)c(CN4CCOCC4)oc3cc2OC)oc2cc(OC)c(OS(=O)(=O)[O-])cc12.[Na+] [compound 13]
- fold change in IC50 (weaker) relative to 12a [1]: 2.2 fold

Compound: CCOC(=O)c1c(C)oc2cc(OC)c(OCc3oc4cc(OC)c(OS(=O)(=O)[O-])cc4c3C(=O)OCC)cc12.[Na+] [12a]
- mechanism of thrombin inhibition ([4]; Michaelis-Menten kinetics): non-competitive, allosteric mechanism
- VMAX of Spectrozyme TH hydrolysis ([4]; in presence of 1.5 μM 12a): 97 ± 13 mAUmin^−1μM^−1
- VMAX of Spectrozyme TH hydrolysis ([4]; in presence of 3.0 μM 12a): 107 ± 14 mAUmin^−1μM^−1
- VMAX of Spectrozyme TH hydrolysis ([4]; in presence of 10.5 μM 12a): 73 ± 13 mAUmin^−1μM^−1
- VMAX of Spectrozyme TH hydrolysis ([4]; in presence of 30 μM 12a): 66 ± 6 mAUmin^−1μM^−1
- decrease in maximal velocity of reaction ([4]; upon approximately 50% saturation of the enzyme): ~ 34%

Compound: COc1cc2oc(C)c(C(=O)N3CCOCC3)c2cc1OCc1oc2cc(OC)c(OS(=O)(=O)[O-])cc2c1C(=O)N1CCOCC1.[Na+] [compound 14]
- fold loss of affinity from t-butyl ester dimer ([1]; comparator printed as dimer 2c): more than 270 fold

Compound: CCOC(=O)c1c(C)oc2cc(OC(C)C)c(OCc3oc4cc(OC(C)C)c(OS(=O)(=O)[O-])cc4c3C(=O)OCC)cc12.[Na+] [12f]
- fold increase in potency, ethyl to isopropyl at 6-position ([1]; 12f versus 12e): ~4 fold

Compound: CCOC(=O)c1c(C)oc2cc(OC)c(OCc3oc4cc(OS(=O)(=O)[O-])c(OS(=O)(=O)[O-])cc4c3C(=O)OCC)cc12.[Na+].[Na+] [compound 18]
- fold weaker thrombin inhibition of di-sulfated dimers [1]: 6–17 fold

Compound: COc1cc2oc(C)c(C(=O)OC(C)(C)C)c2cc1OCc1oc2cc(OC)c(OS(=O)(=O)[O-])cc2c1C(=O)OC(C)(C)C.[Na+] [12c]
- fold improvement of inhibition potency with lipophilicity of 3-ester ([1]; across 12a, 12b, 12c): 8.2 fold
- concentration required to double APTT (2×APTT) [2]: 355 to 1250 µM
